Assay results of several laboratories.
Each line is one published result; the experiments were not run side by side.
Target: Serine/threonine-protein kinase Sgk3 (SGK3, Homo sapiens, UniProt Q96BR1)
Residues used in one study (Q96BR1 1-496): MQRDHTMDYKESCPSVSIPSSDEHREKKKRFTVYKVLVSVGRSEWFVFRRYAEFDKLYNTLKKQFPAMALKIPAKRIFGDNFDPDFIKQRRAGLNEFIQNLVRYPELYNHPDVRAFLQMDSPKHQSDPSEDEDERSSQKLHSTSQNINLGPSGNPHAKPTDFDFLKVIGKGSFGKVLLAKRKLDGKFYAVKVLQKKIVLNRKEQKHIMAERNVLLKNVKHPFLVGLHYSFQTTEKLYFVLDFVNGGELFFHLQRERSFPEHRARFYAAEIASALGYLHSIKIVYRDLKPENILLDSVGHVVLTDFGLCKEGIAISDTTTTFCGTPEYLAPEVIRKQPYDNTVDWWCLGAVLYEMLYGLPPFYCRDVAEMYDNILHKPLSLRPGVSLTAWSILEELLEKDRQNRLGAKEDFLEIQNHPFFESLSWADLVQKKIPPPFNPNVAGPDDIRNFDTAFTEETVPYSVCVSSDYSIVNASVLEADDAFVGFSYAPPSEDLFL

assay	setting	remaining binding	SMILES
binding, competition with immobilised ligand	1 µM	72%	COc1cnc(Nc2cccc(S(N)(=O)=O)c2)nc1N1CCN(c2ccccc2)CC1
binding	1 µM	95%	COc1ccnn2ncc(-c3ccnc(N(C)C)n3)c12
binding, competition with immobilised ligand	1 µM	78%	O=C(NCC1CCOCC1)c1n[nH]cc1NC(=O)c1c(F)cccc1F
binding	1 µM	100%	N[C@H]1CCN(c2nccc(-c3cnn4ncccc34)n2)C1
binding, competition with immobilised ligand	1 µM	29%	O=C(NCCCN1CCOCC1)c1ccc(Nc2nccc(-c3cc4ccccc4s3)n2)cc1
cell-free assay, competition with immobilised ligand	1 µM	100%	Cc1noc([C@H]2C[C@@H](c3ccc(C(F)(F)F)cc3)CN(C(=O)N3CCS(=O)(=O)C3)C2)n1
binding, competition with immobilised ligand	10 µM	58%	c1cncc(-c2cccc(Nc3nccc(NC4CCCCC4)n3)c2)c1
binding, competition with immobilised ligand	1 µM	45%	O=C(NCCCN1CCOCC1)c1ccc(Nc2ncc(Cl)c(-c3ccc(Cl)s3)n2)cc1
binding	1 µM	97%	CN(CCCC(F)(F)F)c1nccc(-c2cnn3ncccc23)n1
cell-free assay, competition with immobilised ligand	1 µM	99%	O=C(NCc1ncc(C(F)(F)F)cc1Cl)c1ccc2c(c1)C1(CCS(=O)(=O)CC1)[C@H](C1CC1)N2S(=O)(=O)c1ccc(F)cc1
binding	1 µM	79%	CN(C)c1nccc(-c2cnc3ncccn23)n1
binding, competition with immobilised ligand	1 µM	100%	Nc1ncc2c(n1)-c1c([nH]c3ccc(C#CC4CC4)cc13)CCCC2
binding	1 µM	71%	c1cnn2ncc(-c3ccnc(N4CCC45COC5)n3)c2c1
cell-free assay, competition with immobilised ligand	0.1 µM	100%	COCCOc1nc(-c2ccc(Cl)nc2)nc2c1CN(C(=O)c1ncn3ccccc13)CC2
binding, competition with immobilised ligand	1 µM	5.6%	O=C(c1ccc(Nc2ncc(Cl)c(-c3cc4ccccc4s3)n2)cc1)N1CCC(N2CCCC2)CC1
cell-free assay, competition with immobilised ligand	1 µM	69.2%	COc1cccc(CNC(=O)c2nc3scc(COCc4ccc(C(=O)O)cc4)c3c(=O)[nH]2)c1
binding, competition with immobilised ligand	1 µM	100%	CCN1CCN(Cc2ccc(C(=O)Nc3ccc(C)c(Oc4ccc5c(c4)CC(=O)N5)c3)cc2C(F)(F)F)CC1
cell-free assay, competition with immobilised ligand	1 µM	100%	O=C(Nc1cnc(Oc2ccc(F)cc2)nc1)N1CCc2ncccc2[C@@H]1c1ccc(F)cc1
binding, competition with immobilised ligand	1 µM	100%	COc1cnc(Nc2cccc(S(N)(=O)=O)c2)nc1N1CCN(c2ccccc2)C(=O)C1
binding	1 µM	87%	C[C@@H]1CCN(c2nccc(-c3cnn4ncccc34)n2)C1
cell-free assay, competition with immobilised ligand	1 µM	94%	Cc1c(NC(=O)c2cc(C(N)=O)nc3cc(F)ccc23)c(C(F)(F)F)nn1Cc1ccc(C(C)(C)C)cc1
